Results as given in PMC3170876 (Chemmedchem, 2011).

Experiments:
human 11β-HSD1 = human 11β-HSD1 (Homo sapiens, UniProt P28845); experiment: 11β-HSD1 inhibition cellular assay; type: cell-based; conditions: for IC50: IC50, human 11β-HSD1, HEK293 cell line transfected with human HSD11B1 gene, mean of three measurements, variance less than 20 %; for inhibition at 1 µM: HEK293, read-out: Percent inhibition
mouse 11β-HSD1 = mouse 11β-HSD1 (Mus musculus, UniProt P50172); experiment: Inhibition of mouse 11β-HSD1; type: cell-based
Chain of mouse 11β-HSD1 (P50172 whole entry): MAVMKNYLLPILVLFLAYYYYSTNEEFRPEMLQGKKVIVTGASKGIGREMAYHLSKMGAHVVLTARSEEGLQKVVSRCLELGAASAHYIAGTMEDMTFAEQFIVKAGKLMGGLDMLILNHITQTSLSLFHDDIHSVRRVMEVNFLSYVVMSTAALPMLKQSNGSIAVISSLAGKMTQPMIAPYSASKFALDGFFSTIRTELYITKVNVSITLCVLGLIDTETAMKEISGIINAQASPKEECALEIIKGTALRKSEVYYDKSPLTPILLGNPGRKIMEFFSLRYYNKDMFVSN

human 11β-HSD2 = biological target: T1, human 11β-HSD2 (Homo sapiens, UniProt P80365); experiment: Selectivity: inhibition of human 11β-HSD2; type: cell-based; conditions: at a concentration of 10 μM (data not shown)
T1 sequence (P80365 1-405): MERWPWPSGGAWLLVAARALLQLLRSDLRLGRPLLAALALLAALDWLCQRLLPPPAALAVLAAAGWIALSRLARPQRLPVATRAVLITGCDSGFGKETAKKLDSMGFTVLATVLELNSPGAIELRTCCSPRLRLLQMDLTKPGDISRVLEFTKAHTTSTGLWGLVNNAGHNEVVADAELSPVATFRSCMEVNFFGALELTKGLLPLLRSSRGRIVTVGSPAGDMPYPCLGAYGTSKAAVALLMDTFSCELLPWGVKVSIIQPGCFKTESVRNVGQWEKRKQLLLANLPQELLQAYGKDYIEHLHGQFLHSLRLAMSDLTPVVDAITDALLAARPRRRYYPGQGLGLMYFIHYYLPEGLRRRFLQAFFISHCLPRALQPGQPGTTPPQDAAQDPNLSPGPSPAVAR

17β-HSD1 = biological target: T2, 17β-HSD1 (Homo sapiens, UniProt P14061); experiment: Selectivity: inhibition of 17β-HSD1; conditions: at a concentration of 10 μM (data not shown)
T2 sequence (P14061 1-328): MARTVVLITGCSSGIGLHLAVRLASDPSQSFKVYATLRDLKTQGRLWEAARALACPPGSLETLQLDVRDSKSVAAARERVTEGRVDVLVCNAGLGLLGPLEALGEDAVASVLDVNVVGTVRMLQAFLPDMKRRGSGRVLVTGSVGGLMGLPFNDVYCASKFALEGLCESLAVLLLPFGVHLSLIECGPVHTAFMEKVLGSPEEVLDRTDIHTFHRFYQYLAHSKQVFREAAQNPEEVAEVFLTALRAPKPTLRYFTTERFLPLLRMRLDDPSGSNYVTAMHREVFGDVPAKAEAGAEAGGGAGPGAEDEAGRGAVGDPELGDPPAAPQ

[1] = Membrane permeability in the Caco-2 cell model; type: in vitro ADME; conditions: human
Outline: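 Caco-2 monolayer permeability. Test compound was applied at 20 μm, and the apparent permeability coefficient (Papp) was determined in the apical-to-basolateral direction.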

Chain of human 11β-HSD1 (P28845 whole entry): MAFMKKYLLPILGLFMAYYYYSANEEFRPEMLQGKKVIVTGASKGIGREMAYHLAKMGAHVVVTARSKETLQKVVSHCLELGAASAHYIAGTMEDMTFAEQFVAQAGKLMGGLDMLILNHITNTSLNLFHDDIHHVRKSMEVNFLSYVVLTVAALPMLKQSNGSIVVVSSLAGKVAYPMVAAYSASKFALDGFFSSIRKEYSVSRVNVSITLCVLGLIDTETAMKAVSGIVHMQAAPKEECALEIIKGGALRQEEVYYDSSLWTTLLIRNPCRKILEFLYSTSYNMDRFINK

Row | SMILES | IC50 (human 11β-HSD1) [nM] | melting point [°C] | also measured
1 | COC(=O)Cc1nnc(SCC(=O)C23CC4CC(CC(C4)C2)C3)n1C [Compound 42, Methyl 2-(5-{[2-(adamantan-1-yl)-2-oxoethyl]sulfanyl}-4-methyl-4H-1,2,4-triazol-3-yl)acetate] | 97 | – | –
2 | O=C(COCc1ccsc1)C12CC3CC(CC(C3)C1)C2 [Compound 7, 1-(Adamantan-1-yl)-2-(thiophen-3-ylmethoxy)ethanone] | 280 | 58 to 60 | –
3 | O=C(CSCc1nccs1)C12CC3CC(CC(C3)C1)C2 [Compound 12, 1-(Adamantan-1-yl)-2-[(1,3-thiazol-2-ylmethyl)sulfanyl]ethanone] | 244 | 55 to 58 | –
4 | O=C(COCc1cccs1)C12CC3CC(CC(C3)C1)C2 [Compound 6, 1-(Adamantan-1-yl)-2-(thiophen-2-ylmethoxy)ethanone] | 410 | 57 to 58 | –
5 | Cc1nnc(SCC(=O)C23CC4CC(CC(C4)C2)C3)n1C [Compound 38, 1-(Adamantan-1-yl)-2-[(4,5-dimethyl-1,2,4-triazol-3-yl)sulfanyl]ethanone] | 36 | – | IC50 (mouse 11β-HSD1): 248 nM; inhibition against human 11β-HSD2 (human 11β-HSD2): inactive; inhibition against 17β-HSD1 (17β-HSD1): inactive
6 | Cc1csc(CSCC(=O)C23CC4CC(CC(C4)C2)C3)n1 [Compound 13, 1-(Adamantan-1-yl)-2-{[(4-methyl-1,3-thiazol-2-yl)methyl]sulfanyl}ethanone] | 327 | – | –
7 | Cc1nnc([S+]([O-])CC(=O)C23CC4CC(CC(C4)C2)C3)s1 (stereo not shown) [Compound 33, 1-(Adamantan-1-yl)-2-(5-methyl-[1,3,4]thiadiazole-2-sulfinyl)ethanone] | 26 | 127 to 129 | IC50 (mouse 11β-HSD1): 44 nM
8 | COCc1nnc(SCC(=O)C23CC4CC(CC(C4)C2)C3)n1C [Compound 41, 1-(Adamantan-1-yl)-2-{[5-(methoxymethyl)-4-methyl-4H-1,2,4-triazol-3-yl]sulfanyl}ethanone] | 153 | – | –
9 | O=C(CSc1nnc(C2CC2)n1C1CC1)C12CC3CC(CC(C3)C1)C2 [Compound 43, 1-(Adamantan-1-yl)-2-[(4,5-dicyclopropyl-4H-1,2,4-triazol-3-yl)sulfanyl]ethanone] | 1860 | 117 to 119 | –
10 | Cn1ccnc1[S+]([O-])CC(=O)C12CC3CC(CC(C3)C1)C2 (stereo not shown) [Compound 31, 1-(Adamantan-1-yl)-2-(1-methyl-1H-imidazole-2-sulfinyl)ethanone] | 48 | 86 to 89 | IC50 (mouse 11β-HSD1): 121 nM; Papp A→B at 20 μM [1]: 44 ×10⁻⁶ cm/s; inhibition against human 11β-HSD2 (human 11β-HSD2): inactive; inhibition against 17β-HSD1 (17β-HSD1): inactive
11 | CC(=O)Nc1nnc(SCC(=O)C23CC4CC(CC(C4)C2)C3)s1 [Compound 50, N-(5-{[2-(Adamantan-1-yl)-2-oxoethyl]sulfanyl}-1,3,4-thiadiazol-2-yl)acetamide] | 848 | – | –
12 | Cn1cnnc1S(=O)(=O)CC(=O)C12CC3CC(CC(C3)C1)C2 [Compound 36, 1-(Adamantan-1-yl)-2-(4-methyl-4H-[1,2,4]triazole-3-sulfonyl)ethanone] | 95 | 149 to 150 | –
13 | COC(=O)c1ccc(CSCC(=O)C23CC4CC(CC(C4)C2)C3)o1 [Compound 18, Methyl 5-({[2-(adamantan-1-yl)-2-oxoethyl]sulfanyl}methyl)furan-2-carboxylate] | 264 | – | –
14 | Cc1nnc(SCC(=O)C23CC4CC(CC(C4)C2)C3)s1 [Compound 29, 1-(Adamantan-1-yl)-2-(5-methyl-[1,3,4]thiadiazol-2-ylsulfanyl)-ethanone] | – | 102 to 105 | –
15 | Cc1nnc(SCC(=O)C23CC4CC(CC(C4)C2)C3)n1C(C)C [Compound 39, 1-(Adamantan-1-yl)-2-{[5-methyl-4-(propan-2-yl)-4H-1,2,4-triazol-3-yl]sulfanyl}ethanone] | 137 | – | –
16 | Nc1nnc(SCC(=O)C23CC4CC(CC(C4)C2)C3)s1 [Compound 48, 1-(Adamantan-1-yl)-2-[(5-amino-1,3,4-thiadiazol-2-yl)sulfanyl]ethanone] | 71 | 198 to 199 | –
17 | Cc1csc(COCC(=O)C23CC4CC(CC(C4)C2)C3)n1 [Compound 9, 1-(Adamantan-1-yl)-2-[(4-methyl-1,3-thiazol-2-yl)methoxy]ethanone] | – | 77 to 80 | –

Row | SMILES | IC50 (human 11β-HSD1) [nM] | melting point [°C] | also measured
18 | CN(C)c1nnc(SCC(=O)C23CC4CC(CC(C4)C2)C3)s1 [Compound 45, 1-(Adamantan-1-yl)-2-{[5-(dimethylamino)-1,3,4-thiadiazol-2-yl]sulfanyl}ethanone] | 4000 | – | –
19 | Nc1nnc(S(=O)(=O)CC(=O)C23CC4CC(CC(C4)C2)C3)s1 [Compound 49, 1-(Adamantan-1-yl)-2-(5-amino-1,3,4-thiadiazole-2-sulfonyl)ethanone] | 1790 | 202 to 204 | –
20 | Cn1ccnc1SCC(=O)C12CC3CC(CC(C3)C1)C2 [Compound 27, 1-(Adamantan-1-yl)-2-(1-methyl-1H-imidazol-2-ylsulfanyl)-ethanone] | 93 | 65 to 69 | –
21 | O=C(COCc1nccs1)C12CC3CC(CC(C3)C1)C2 [Compound 8, 1-(Adamantan-1-yl)-2-(1,3-thiazol-2-ylmethoxy)ethanone] | 41 | 89 to 91 | IC50 (mouse 11β-HSD1): 18 nM
22 | CCSc1nnc(SCC(=O)C23CC4CC(CC(C4)C2)C3)s1 [Compound 47, 1-(Adamantan-1-yl)-2-{[5-(ethylsulfanyl)-1,3,4-thiadiazol-2-yl]sulfanyl}ethanone] | – | – | inhibition at 1 µM (human 11β-HSD1): 68%
23 | CSc1nnc(SCC(=O)C23CC4CC(CC(C4)C2)C3)s1 [Compound 46, 1-(Adamantan-1-yl)-2-{[5-(methylsulfanyl)-1,3,4-thiadiazol-2-yl]sulfanyl}ethanone] | 306 | 133.5 to 135 | –
24 | O=C(CSCc1cccs1)C12CC3CC(CC(C3)C1)C2 [Compound 10, 1-(Adamantan-1-yl)-2-(thiophen-2-ylmethylsulfanyl)ethanone] | 143 | – | –
25 | Cn1ccnc1S(=O)(=O)CC(=O)C12CC3CC(CC(C3)C1)C2 [Compound 35, 1-(Adamantan-1-yl)-2-(1-methyl-1H-imidazole-2-sulfonyl)ethanone] | 62 | 124 to 125 | –
26 | Cn1c(SCC(=O)C23CC4CC(CC(C4)C2)C3)nnc1-c1cccs1 [Compound 44, 1-(Adamantan-1-yl)-2-{[4-methyl-5-(thiophen-2-yl)-4H-1,2,4-triazol-3-yl]sulfanyl}ethanone] | 5870 | 156 to 157 | –
27 | O=C(C[S+]([O-])Cc1ccco1)C12CC3CC(CC(C3)C1)C2 (stereo not shown) [Compound 15, 1-(Adamantan-1-yl)-2-(furan-2-ylmethanesulfinyl)ethanone] | 41 | 75 to 79 | IC50 (mouse 11β-HSD1): 38 nM
28 | O=C(CSCc1ccco1)C12CC3CC(CC(C3)C1)C2 [Compound 11, 1-(Adamantan-1-yl)-2-(furan-2-ylmethylsulfanyl)-ethanone] | 163 | – | –
29 | O=C(O)c1ccc(CSCC(=O)C23CC4CC(CC(C4)C2)C3)o1 [Compound 19, 5-(((2-(Adamantan-1-yl)-2-oxoethyl)thio)methyl)furan-2-carboxylic acid] | – | – | inhibition at 1 µM (human 11β-HSD1): 67%
30 | Cn1cnnc1[S+]([O-])CC(=O)C12CC3CC(CC(C3)C1)C2 (stereo not shown) [Compound 32, 1-(Adamantan-1-yl)-2-(4-methyl-4H-[1,2,4]triazole-3-sulfinyl)ethanone] | 27 | 124.5 to 127 | IC50 (mouse 11β-HSD1): 3080 nM
31 | Cn1c(SCC(=O)C23CC4CC(CC(C4)C2)C3)nnc1C1CC1 [Compound 40, 1-(Adamantan-1-yl)-2-[(5-cyclopropyl-4-methyl-4H-1,2,4-triazol-3-yl)sulfanyl]ethanone] | 129 | – | –
32 | O=C(CSc1cccs1)C12CC3CC(CC(C3)C1)C2 [Compound 26, 1-(Adamantan-1-yl)-2-(thiophen-2-ylsulfanyl)-ethanone] | 101 | 69 to 72 | –
33 | CN(C)C(=O)c1ccc(CSCC(=O)C23CC4CC(CC(C4)C2)C3)o1 [Compound 20, 5-({[2-(Adamantan-1-yl)-2-oxoethyl]sulfanyl}methyl)-N,N-dimethylfuran-2-carboxamide] | 153 | – | –
